ChEMBL document CHEMBL1139042, “1,3-Disubstituted-imidazo[1,5-a]pyrazines as insulin-like growth-factor-I receptor (IGF-IR) inhibitors” (Bioorg Med Chem Lett, 2007)

Legend:
[1] = target: T1, Insulin-like growth factor 1 receptor (Homo sapiens, UniProt P08069); assay: Inhibition of IGF1-stimulated phosphorylation of human recombinant IGF1R expressed in NIH3T3 cells; type: cell-based
[2] = target: T1, Insulin-like growth factor 1 receptor; assay: Inhibition of human recombinant GST-IGF1R activity
[3] = species on record: Homo sapiens; assay: Inhibition of PKBalpha at 10 uM
In short: (§1)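 Radiometric kinase profiling was run as an outsourced panel on recombinant purified enzymes.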

[4] = target: T2, Inhibitor of nuclear factor kappa-B kinase subunit beta (Homo sapiens) (UniProt O14920); assay: Inhibition of IKK-beta at 10 uM; in short: as §1
T2 sequence (whole entry): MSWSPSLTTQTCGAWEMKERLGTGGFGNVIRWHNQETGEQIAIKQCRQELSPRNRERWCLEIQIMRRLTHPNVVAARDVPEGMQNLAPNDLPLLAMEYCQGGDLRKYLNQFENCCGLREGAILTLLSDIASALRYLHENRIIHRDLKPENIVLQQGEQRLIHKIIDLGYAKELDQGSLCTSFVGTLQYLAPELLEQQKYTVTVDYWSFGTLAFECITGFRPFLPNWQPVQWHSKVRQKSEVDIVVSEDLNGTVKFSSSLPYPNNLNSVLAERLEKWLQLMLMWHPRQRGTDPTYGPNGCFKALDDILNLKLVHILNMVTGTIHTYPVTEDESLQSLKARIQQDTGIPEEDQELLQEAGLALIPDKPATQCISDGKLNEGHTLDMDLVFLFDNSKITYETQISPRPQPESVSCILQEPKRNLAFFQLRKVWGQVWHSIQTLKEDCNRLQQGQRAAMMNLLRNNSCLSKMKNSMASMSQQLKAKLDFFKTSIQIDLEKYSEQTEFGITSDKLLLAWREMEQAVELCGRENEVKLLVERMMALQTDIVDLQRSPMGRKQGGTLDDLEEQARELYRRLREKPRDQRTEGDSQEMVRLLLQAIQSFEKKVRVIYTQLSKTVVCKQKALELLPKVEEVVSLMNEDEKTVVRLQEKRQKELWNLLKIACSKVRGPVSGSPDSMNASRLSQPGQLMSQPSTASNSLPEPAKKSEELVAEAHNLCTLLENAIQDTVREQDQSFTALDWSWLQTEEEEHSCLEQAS

[5] = target: Ribosomal protein S6 kinase beta-1 (Homo sapiens) (UniProt P23443); assay: Inhibition of p70S6K at 10 uM; in short: as §1
[6] = target: Platelet-derived growth factor receptor beta (Homo sapiens) (UniProt P09619); assay: Inhibition of PDGFRbeta at 10 uM; in short: as §1
[7] = Half life in CD1 mouse at 1 mg/kg, iv; type: ADME, organism-based; set-up: dose 1 mg/kg, route intravenous; conditions: in vivo
In short: (§2)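 Female CD-1 mice, 6–10 weeks old, received a single 1 mg/kg IV tail-vein dose or a single 50 mg/kg oral gavage dose. The oral vehicle varied by compound: 30:70 PEG-400:WFI with Labrafil, 50:50 PEG-400:WFI, or 50:50 PEG-400:5% citric acid. Three animals were sacrificed per timepoint and blood was taken into EDTA by cardiac puncture. Plasma (1500g, 10 min) was methanol-precipitated and analysed by HPLC-MS/MS against spiked mouse-plasma calibrants. Parameters came from non-compartmental analysis of median (n=3) concentrations.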

[8] = Cmax in CD1 mouse at 50 mg/kg, po; type: ADME, organism-based; set-up: dose 50 mg/kg, route oral; conditions: in vivo; in short: as §2
[9] = target: 3-phosphoinositide-dependent protein kinase 1 (PDPK1) (Homo sapiens) (UniProt O15530); assay: Inhibition of PDK1 at 10 uM
[10] = target: Tyrosine-protein kinase ABL1 (Homo sapiens) (UniProt P00519); assay: Inhibition of Abl at 10 uM; in short: as §1
[11] = target: Serine/threonine-protein kinase Chk2 (Homo sapiens) (UniProt O96017); assay: Inhibition of Chk2 at 10 uM; in short: as §1
[12] = AUC (0 to infinity) in CD1 mouse at 50 mg/kg, po; type: ADME, organism-based; set-up: time infinity, dose 50 mg/kg, route oral; conditions: plasma; in short: as §2
[13] = target: Tyrosine-protein kinase Fes/Fps (Homo sapiens) (UniProt P07332); assay: Inhibition of Fes at 10 uM; in short: as §1
[14] = species on record: Homo sapiens; assay: Inhibition of Cdk2/Cyclin E at 10 uM; in short: as §1
[15] = target: Protein kinase C alpha type (Homo sapiens) (UniProt P17252); assay: Inhibition of PKCalpha at 10 uM; in short: as §1
[16] = species on record: Homo sapiens; assay: Inhibition of Cdk2/Cyclin A at 10 uM; in short: as §1
[17] = target: Mitogen-activated protein kinase 1 (ERK2) (Homo sapiens) (UniProt P28482); assay: Inhibition of MAPK2 at 10 uM
[18] = species on record: Homo sapiens; assay: Inhibition of PKA at 10 uM; in short: as §1
[19] = Oral bioavailability in CD1 mouse at 50 mg/kg, po; type: ADME, organism-based; conditions: in vivo; in short: as §2
[20] = target: RAF proto-oncogene serine/threonine-protein kinase (Homo sapiens) (UniProt P04049); assay: Inhibition of c-Raf at 10 uM; in short: as §1
[21] = target: Casein kinase II subunit alpha (Homo sapiens) (UniProt P68400); assay: Inhibition of CK2 at 10 uM; in short: as §1

T1 sequence (P08069 31-736 limits assumed): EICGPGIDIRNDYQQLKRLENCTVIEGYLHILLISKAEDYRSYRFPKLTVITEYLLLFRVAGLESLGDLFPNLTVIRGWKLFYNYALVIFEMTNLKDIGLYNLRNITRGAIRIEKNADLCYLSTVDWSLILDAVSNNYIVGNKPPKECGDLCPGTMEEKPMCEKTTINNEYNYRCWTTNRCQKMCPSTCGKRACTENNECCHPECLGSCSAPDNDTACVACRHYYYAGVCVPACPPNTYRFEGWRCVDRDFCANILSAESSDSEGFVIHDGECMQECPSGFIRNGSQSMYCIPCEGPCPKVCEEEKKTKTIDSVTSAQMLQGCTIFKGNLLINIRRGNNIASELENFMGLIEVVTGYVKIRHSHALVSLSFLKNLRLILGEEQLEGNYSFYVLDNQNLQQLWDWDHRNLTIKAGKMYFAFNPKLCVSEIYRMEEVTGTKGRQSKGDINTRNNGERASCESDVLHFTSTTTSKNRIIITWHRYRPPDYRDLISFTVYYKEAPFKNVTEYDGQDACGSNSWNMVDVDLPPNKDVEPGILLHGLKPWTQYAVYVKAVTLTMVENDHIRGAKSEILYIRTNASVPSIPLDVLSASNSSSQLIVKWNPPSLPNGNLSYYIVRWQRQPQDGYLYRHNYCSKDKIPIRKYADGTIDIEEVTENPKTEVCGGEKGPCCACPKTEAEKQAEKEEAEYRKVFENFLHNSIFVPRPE
T1 sequence (P08069 741-1367 limits assumed): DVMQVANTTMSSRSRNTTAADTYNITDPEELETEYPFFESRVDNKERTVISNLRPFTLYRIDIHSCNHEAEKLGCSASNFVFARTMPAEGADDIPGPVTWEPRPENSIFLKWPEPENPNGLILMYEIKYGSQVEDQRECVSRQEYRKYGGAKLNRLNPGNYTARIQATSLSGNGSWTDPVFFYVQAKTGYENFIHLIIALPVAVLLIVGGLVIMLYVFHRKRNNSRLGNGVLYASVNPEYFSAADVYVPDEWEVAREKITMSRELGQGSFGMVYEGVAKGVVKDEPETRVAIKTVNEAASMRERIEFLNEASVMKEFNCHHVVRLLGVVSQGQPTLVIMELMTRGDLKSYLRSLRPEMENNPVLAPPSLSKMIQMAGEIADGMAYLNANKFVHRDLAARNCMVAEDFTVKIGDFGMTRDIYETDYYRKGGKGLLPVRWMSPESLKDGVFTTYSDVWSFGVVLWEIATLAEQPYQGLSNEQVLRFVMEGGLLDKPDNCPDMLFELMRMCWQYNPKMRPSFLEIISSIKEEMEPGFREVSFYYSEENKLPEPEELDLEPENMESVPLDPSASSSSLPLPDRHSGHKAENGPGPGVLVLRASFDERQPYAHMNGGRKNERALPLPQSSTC
Tyrosine-protein kinase ABL1 (Homo sapiens), sequence (P00519 whole entry): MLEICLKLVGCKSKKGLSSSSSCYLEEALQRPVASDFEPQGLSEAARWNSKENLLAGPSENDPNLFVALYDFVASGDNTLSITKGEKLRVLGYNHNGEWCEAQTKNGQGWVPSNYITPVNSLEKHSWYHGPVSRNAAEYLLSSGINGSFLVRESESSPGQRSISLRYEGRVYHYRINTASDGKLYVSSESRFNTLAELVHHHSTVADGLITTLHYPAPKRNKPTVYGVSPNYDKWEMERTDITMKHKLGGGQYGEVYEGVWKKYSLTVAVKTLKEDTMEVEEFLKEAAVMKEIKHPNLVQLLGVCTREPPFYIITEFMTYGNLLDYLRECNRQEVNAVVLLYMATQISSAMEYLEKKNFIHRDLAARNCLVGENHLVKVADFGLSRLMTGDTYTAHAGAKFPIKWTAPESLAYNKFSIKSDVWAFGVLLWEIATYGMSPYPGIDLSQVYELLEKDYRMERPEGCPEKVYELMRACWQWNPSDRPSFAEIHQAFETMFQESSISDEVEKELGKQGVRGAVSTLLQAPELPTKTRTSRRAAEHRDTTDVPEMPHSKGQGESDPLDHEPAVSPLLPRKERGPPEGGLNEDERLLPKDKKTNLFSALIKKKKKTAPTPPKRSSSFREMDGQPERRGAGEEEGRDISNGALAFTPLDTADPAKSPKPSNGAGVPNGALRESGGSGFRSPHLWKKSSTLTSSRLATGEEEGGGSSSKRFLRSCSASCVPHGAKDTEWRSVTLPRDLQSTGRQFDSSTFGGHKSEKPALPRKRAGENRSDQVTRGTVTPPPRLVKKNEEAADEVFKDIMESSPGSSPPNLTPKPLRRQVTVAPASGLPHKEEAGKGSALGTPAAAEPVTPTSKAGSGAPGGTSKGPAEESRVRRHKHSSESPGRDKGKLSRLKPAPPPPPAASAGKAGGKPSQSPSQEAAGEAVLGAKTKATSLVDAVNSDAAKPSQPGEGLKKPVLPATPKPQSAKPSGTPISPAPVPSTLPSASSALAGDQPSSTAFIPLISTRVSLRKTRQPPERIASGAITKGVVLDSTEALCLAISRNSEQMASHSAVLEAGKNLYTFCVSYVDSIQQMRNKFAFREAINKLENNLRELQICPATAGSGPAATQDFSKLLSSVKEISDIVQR
Mitogen-activated protein kinase 1 (ERK2) (Homo sapiens), sequence (P28482 whole entry, looked up): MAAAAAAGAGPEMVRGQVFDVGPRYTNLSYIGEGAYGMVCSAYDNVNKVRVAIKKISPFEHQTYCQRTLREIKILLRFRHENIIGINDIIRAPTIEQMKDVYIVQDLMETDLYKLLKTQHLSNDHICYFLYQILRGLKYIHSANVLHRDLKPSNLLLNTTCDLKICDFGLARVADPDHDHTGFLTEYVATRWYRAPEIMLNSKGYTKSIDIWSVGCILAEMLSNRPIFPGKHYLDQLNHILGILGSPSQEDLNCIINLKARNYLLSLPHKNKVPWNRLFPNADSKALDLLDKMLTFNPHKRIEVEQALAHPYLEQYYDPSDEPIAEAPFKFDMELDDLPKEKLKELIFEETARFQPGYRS
RAF proto-oncogene serine/threonine-protein kinase (Homo sapiens), sequence (P04049 whole entry): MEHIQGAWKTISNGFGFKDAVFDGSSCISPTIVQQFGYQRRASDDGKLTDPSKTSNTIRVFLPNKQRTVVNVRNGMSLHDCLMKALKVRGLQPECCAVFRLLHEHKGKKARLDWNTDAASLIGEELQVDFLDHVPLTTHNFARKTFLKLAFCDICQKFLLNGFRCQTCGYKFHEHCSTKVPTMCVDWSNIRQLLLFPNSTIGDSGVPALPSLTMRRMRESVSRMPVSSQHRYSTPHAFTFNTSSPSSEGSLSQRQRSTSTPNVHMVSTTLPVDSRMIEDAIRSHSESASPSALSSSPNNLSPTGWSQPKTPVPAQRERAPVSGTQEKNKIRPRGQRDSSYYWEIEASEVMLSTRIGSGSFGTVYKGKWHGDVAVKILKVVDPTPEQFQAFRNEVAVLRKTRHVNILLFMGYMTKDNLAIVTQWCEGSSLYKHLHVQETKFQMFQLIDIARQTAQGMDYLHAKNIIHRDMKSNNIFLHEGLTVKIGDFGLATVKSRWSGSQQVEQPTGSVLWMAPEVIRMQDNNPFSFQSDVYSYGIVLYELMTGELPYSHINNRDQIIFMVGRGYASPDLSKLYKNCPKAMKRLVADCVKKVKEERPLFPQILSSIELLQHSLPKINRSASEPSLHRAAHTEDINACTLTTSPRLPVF
3-phosphoinositide-dependent protein kinase 1 (PDPK1) (Homo sapiens), sequence (O15530 whole entry, looked up): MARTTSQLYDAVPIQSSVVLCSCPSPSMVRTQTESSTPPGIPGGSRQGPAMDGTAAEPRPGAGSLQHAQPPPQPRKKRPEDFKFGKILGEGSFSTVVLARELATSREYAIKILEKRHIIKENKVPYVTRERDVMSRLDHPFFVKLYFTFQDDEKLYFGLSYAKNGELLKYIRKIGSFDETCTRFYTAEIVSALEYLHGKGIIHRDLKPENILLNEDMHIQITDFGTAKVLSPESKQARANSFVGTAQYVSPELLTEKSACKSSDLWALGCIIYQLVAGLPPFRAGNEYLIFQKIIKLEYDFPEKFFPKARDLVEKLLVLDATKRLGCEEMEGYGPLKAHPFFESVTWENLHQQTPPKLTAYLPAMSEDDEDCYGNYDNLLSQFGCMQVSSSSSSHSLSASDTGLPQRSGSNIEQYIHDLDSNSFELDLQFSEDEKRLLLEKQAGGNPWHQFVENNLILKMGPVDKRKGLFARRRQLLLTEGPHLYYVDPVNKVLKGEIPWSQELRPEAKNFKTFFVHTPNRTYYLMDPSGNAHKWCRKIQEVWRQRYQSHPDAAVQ

Structure (SMILES)	IC50 [1]	IC50 [2]	half-life [7]	Cmax [8]	AUC(0-inf) [12]	bioavailability [19]	further results
Nc1nccn2c1c(-c1cccc(OCc3ccccc3)c1)nc2[C@H]1CC[C@H](CN2CCC2)CC1	398 nM	81 nM					
NC[C@H]1CC[C@H](c2nc(-c3cccc(OCc4ccccc4)c3)c3c(N)nccn32)CC1	534 nM	119 nM	2.29 h	2850 nM	3930 ng·h/mL	47%	inhibition [3]: < 50%; inhibition [4]: < 50%; inhibition [5]: < 50%; inhibition [6]: < 50%; inhibition [9]: < 50%; inhibition [10]: < 50%; inhibition [11]: < 50%; inhibition [13]: < 50%; inhibition [14]: < 50%; inhibition [15]: < 50%; inhibition [16]: < 50%; inhibition [17]: < 50%; inhibition [18]: < 50%; inhibition [20]: < 50%; inhibition [21]: < 50%
NC[C@H]1C[C@@H](c2nc(-c3cccc(OCc4ccccc4)c3)c3c(N)nccn32)C1	690 nM	60 nM					
Nc1nccn2c1c(-c1cccc(OCc3ccccc3)c1)nc2[C@H]1CC[C@H](C(N)=O)CC1			0.63 h	2220 nM	1320 ng·h/mL	34%	
Nc1nccn2c(C3CCC3)nc(-c3ccc(Oc4ccccc4)cc3)c12		> 10000 nM					
Nc1nccn2c(C3CCC3)nc(-c3cccc(OCc4ccccc4)c3)c12	1160 nM	606 nM	1.3 h	860 nM	1760 ng·h/mL	47%	
NC[C@H]1CC[C@@H](c2nc(-c3cccc(OCc4ccccc4)c3)c3c(N)nccn32)CC1	560 nM	228 nM					
COc1ccc(-c2nc(C3CCC3)n3ccnc(N)c23)cc1OCc1ccccc1		1350 nM					
